In ChEMBL document CHEMBL2390836, “Synthesis and antitumor activities of naturally occurring oleanolic acid triterpenoid saponins and their derivatives” (Eur J Med Chem, 2013):

Assays:
Format in all cases: functional, cell-based
[1] = test system: HL-60; experiment: Cytotoxicity against human HL60 cells after 72 hrs by MTT assay; settings: HL-60, 72 h
In short: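 HL-60 human promyelocytic leukemia cells were plated in 96 wells and treated in triplicate with graded concentrations at 37 °C for 72 h. Viability was read by MTT reduction. IC50 was obtained by the Logit method from at least three independent experiments.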

[2] = test system: A549; experiment: Cytotoxicity against human A549 cells after 72 hrs by sulforhodamine B assay; settings: A549, 72 h
In short: (§1)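 Cells seeded in 96-well plates and exposed in triplicate to a concentration gradient at 37 °C for 72 h. Total protein staining with sulforhodamine B was the read-out. IC50 was calculated by the Logit method from at least three independent experiments.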

[3] = test system: A-375; experiment: Cytotoxicity against human A375 cells after 72 hrs by sulforhodamine B assay; settings: A-375, 72 h; in short: as §1

Compound	IC50 [1]	IC50 [2]	IC50 [3]
C[C@@H]1O[C@@H](O[C@H]2[C@H](O[C@H]3CC[C@]4(C)[C@H]5CC=C6[C@@H]7CC(C)(C)CC[C@]7(C(=O)O[C@@H]7O[C@H](CO[C@@H]8O[C@H](CO)[C@@H](O)[C@H](O)[C@H]8O)[C@@H](O)[C@H](O)[C@H]7O)CC[C@@]6(C)[C@]5(C)CC[C@H]4C3(C)C)OC[C@@H](O)[C@@H]2O)[C@H](O)[C@H](O[C@@H]2OC[C@@H](O)[C@H](O)[C@H]2O)[C@H]1O	> 20 µM	> 20 µM	> 20 µM
C[C@@H]1O[C@@H](O[C@H]2[C@H](O[C@H]3CC[C@]4(C)[C@H]5CC=C6[C@@H]7CC(C)(C)CC[C@]7(C(=O)O[C@@H]7O[C@H](CO[C@@H]8O[C@H](CO)[C@@H](O)[C@H](O)[C@H]8O)[C@@H](O)[C@H](O)[C@H]7O)CC[C@@]6(C)[C@]5(C)CC[C@H]4C3(C)C)OC[C@@H](O)[C@@H]2O)[C@H](O)[C@H](O[C@@H]2O[C@H](CO)[C@@H](O)[C@H](O)[C@H]2O)[C@H]1O	> 20 µM	> 20 µM	> 20 µM
CC1(C)CC[C@]2(C(=O)O)CC[C@]3(C)C(=CC[C@@H]4[C@@]5(C)CC[C@H](O[C@@H]6O[C@H](CO)[C@@H](O)[C@H](O)[C@H]6O[C@@H]6O[C@H](CO)[C@@H](O)[C@H](O)[C@H]6O)C(C)(C)[C@@H]5CC[C@]43C)[C@@H]2C1 [ACUTOSIDE A]	12.5 µM	15.3 µM	10.3 µM
COc1cccc2c1C(=O)c1c(O)c3c(c(O)c1C2=O)C[C@@](O)(C(=O)CO)C[C@@H]3O[C@H]1C[C@H](N)[C@H](O)[C@H](C)O1 [DOXORUBICIN]	0.9 µM	0.56 µM	0.75 µM
CC[C@@]1(O)C(=O)OCc2c1cc1n(c2=O)Cc2cc3cc(O)ccc3nc2-1 [HYDROXYCAMPTOTHECIN]	0.25 µM	0.56 µM	0.15 µM
